From ChEMBL document CHEMBL1177846, “Benzylidene/2-chlorobenzylidene hydrazides: synthesis, antimicrobial activity, QSAR studies and antiviral evaluation” (Eur J Med Chem, 2010)
The source made the active and inactive calls. The rule behind the calls is not given here.

What was measured:
Human alphaherpesvirus 1 [1] = test: Antiviral activity against acyclovir-resistant […] kinase-deficient HSV1 KOS infected in human HEL cells assessed as inhibition of virus-induced cytopathic effect after 3 days by MTS assay; type: functional, organism-based
Method in brief: (§1)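 Confluent cell monolayers were infected with 100 CCID50 of virus and allowed 2 h adsorption at 37 °C. Virus was then removed and serial compound dilutions were added. Cultures were incubated at 37 °C for 3 days, until CPE was complete in the untreated virus control. EC50 was the concentration giving 50% inhibition of virus-induced CPE, by visual score or by MTS formazan cell viability.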

Staphylococcus aureus = test: Antibacterial activity against Staphylococcus aureus after 24 hrs by serial dilution method; type: functional
Candida albicans = test: Antifungal activity against Candida albicans after 48 hrs by serial dilution method; type: functional
Method in brief: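 Serial compound dilutions in Sabouraud dextrose broth (tube dilution), incubated 37 °C for 48 h. MIC was read as the lowest concentration with no growth.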

Human respirovirus 3 = test: Antiviral activity against Parainfluenza 3 virus infected in african green monkey Vero cells assessed as inhibition of virus-induced cytopathic effect after 3 days by MTS assay; type: functional, organism-based; method in brief: as §1
Human alphaherpesvirus 1 [2] = test: Antiviral activity against Herpes simplex virus 1 KOS infected in human HEL cells assessed as inhibition of virus-induced cytopathic effect after 3 days by MTS assay; type: functional, organism-based; method in brief: as §1
Influenza A virus [3] = test: Antiviral activity against influenza A virus H1N1 infected in MDCK cells assessed as inhibition of virus-induced cytopathic effect after 3 days by MTS assay; type: functional, organism-based; method in brief: as §1
Escherichia coli = test: Antibacterial activity against Escherichia coli after 24 hrs by serial dilution method; type: functional
Aspergillus niger = test: Antifungal activity against Aspergillus niger after 7 days by serial dilution method; type: functional
Sindbis virus = test: Antiviral activity against Simbidis virus infected in african green monkey Vero cells assessed as inhibition of virus-induced cytopathic effect after 3 days by MTS assay; type: functional, organism-based; method in brief: as §1
Punta Toro virus = test: Antiviral activity against Punta toro virus infected in african green monkey Vero cells assessed as inhibition of virus-induced cytopathic effect after 3 days by MTS assay; type: functional, organism-based; method in brief: as §1
Bacillus subtilis = test: Antibacterial activity against Bacillus subtilis after 24 hrs by serial dilution method; type: functional
Influenza B virus = test: Antiviral activity against influenza B virus infected in MDCK cells assessed as inhibition of virus-induced cytopathic effect after 3 days by MTS assay; type: functional, organism-based; method in brief: as §1
Coxsackievirus B4 = test: Antiviral activity against Coxsackie virus B4 infected in african green monkey Vero cells assessed as inhibition of virus-induced cytopathic effect after 3 days by MTS assay; type: functional, organism-based; method in brief: as §1
[4] = tested on: Vesicular stomatitis virus; test: Antiviral activity against VSV infected in human HEL cells assessed as inhibition of virus-induced cytopathic effect after 3 days by MTS assay; type: functional, organism-based; method in brief: as §1
[5] = tested on: Mammalian orthoreovirus 1; test: Antiviral activity against Reovirus 1 infected in african green monkey Vero cells assessed as inhibition of virus-induced cytopathic effect after 3 days by MTS assay; type: functional, organism-based; method in brief: as §1
Feline coronavirus = test: Antiviral activity against Feline caronavirus infected in […] cells assessed as inhibition of virus-induced cytopathic effect after 3 days by MTS assay; type: functional, organism-based; method in brief: as §1
Influenza A virus [6] = test: Antiviral activity against influenza A virus H3N2 infected in MDCK cells assessed as inhibition of virus-induced cytopathic effect after 3 days by MTS assay; type: functional, organism-based; method in brief: as §1
Human alphaherpesvirus 2 = test: Antiviral activity against Herpes simplex virus 2 G infected in human HEL cells assessed as inhibition of virus-induced cytopathic effect after 3 days by MTS assay; type: functional, organism-based; conditions: strain G; method in brief: as §1
Felid alphaherpesvirus 1 = test: Antiviral activity against Feline herpesvirus 1 infected in […] cells assessed as inhibition of virus-induced cytopathic effect after 3 days by MTS assay; type: functional, organism-based; method in brief: as §1
Vaccinia virus = test: Antiviral activity against Vaccinia virus infected in human HEL cells assessed as inhibition of virus-induced cytopathic effect after 3 days by MTS assay; type: functional, organism-based; conditions: Orthopoxvirus vaccinia; method in brief: as §1

| SMILES | inhibition (Human alphaherpesvirus 1 [1]) | MBC (Staphylococcus aureus) [uM/ml] | MFC (Candida albicans) [uM/ml] | inhibition (Human respirovirus 3) | inhibition (Human alphaherpesvirus 1 [2]) | inhibition (Influenza A virus [3]) | MBC (Escherichia coli) [uM/ml] | -logMIC (Aspergillus niger) | MFC (Aspergillus niger) [uM/ml] | inhibition (Sindbis virus) | inhibition (Punta Toro virus) | MBC (Bacillus subtilis) [uM/ml] | inhibition (Influenza B virus) | inhibition (Coxsackievirus B4) | inhibition [4] | inhibition [5] | inhibition (Feline coronavirus) | inhibition (Influenza A virus [6]) | inhibition (Human alphaherpesvirus 2) | inhibition (Felid alphaherpesvirus 1) | other results |
| --- | --- | --- | --- | --- | --- | --- | --- | --- | --- | --- | --- | --- | --- | --- | --- | --- | --- | --- | --- | --- | --- |
| CCCCCCCCCCCCCCCC(=O)N/N=C/c1ccccc1Cl | inactive | >0.127 | >0.127 | inactive | inactive | inactive | 0.031 | 1.27 | >0.127 | inactive | inactive | 0.031 | inactive | inactive | inactive | inactive | inactive | inactive | inactive | inactive | -logMIC (Staphylococcus aureus): 1.5; -logMIC (Candida albicans): 2.1; -logMIC (Bacillus subtilis): 1.49; inhibition (Vaccinia virus): inactive |
| Cc1cccc(C(=O)N/N=C/c2ccccc2Cl)c1 | inactive | >0.183 | >0.183 | inactive | inactive | inactive | 0.045 | 1.51 | >0.183 | inactive | inactive | 0.045 | inactive | inactive | inactive | inactive | inactive | inactive | inactive | inactive | inhibition (Vaccinia virus): inactive |
| OC(Cn1cncn1)(Cn1cncn1)c1ccc(F)cc1F [FLUCONAZOLE] |  |  |  |  |  |  |  | 2.64 |  |  |  |  |  |  |  |  |  |  |  |  |  |
| CCCCCCCCCCCCCCCCCC(=O)N/N=C/c1ccccc1Cl | inactive | >0.119 | >0.119 | inactive | inactive | inactive | >0.119 | 1.29 | 0.059 | inactive | inactive | 0.029 | inactive | inactive | inactive | inactive | inactive | inactive | inactive | inactive | -logMIC (Staphylococcus aureus): 1.53; -logMIC (Bacillus subtilis): 1.53; inhibition (Vaccinia virus): inactive |
| CCCCCCCCCCCC(=O)N/N=C/c1ccccc1 | inactive | >0.166 | >0.166 | inactive | inactive | inactive | 0.041 | 1.21 | >0.166 | inactive | inactive | >0.166 | inactive | inactive | inactive | inactive | inactive | inactive | inactive | inactive | inhibition (Vaccinia virus): inactive |
| C/C=C/C=C/C(=O)N/N=C/c1ccccc1 | inactive | >0.233 | >0.233 | inactive | inactive | inactive | 0.058 | 1.54 | >0.233 | inactive | inactive | >0.233 | inactive | inactive | inactive | inactive | inactive | inactive | inactive | inactive | -logMIC (Candida albicans): 0.93; inhibition (Vaccinia virus): inactive |
| CCCCCCCCCCCCCC(=O)N/N=C/c1ccccc1 | inactive | >0.152 | >0.152 | inactive | inactive | inactive | >0.152 | 1.24 | >0.152 | inactive | inactive | >0.152 | inactive | inactive | inactive | inactive | inactive | inactive | inactive | inactive | inhibition (Vaccinia virus): inactive |
| O=C(N/N=C/c1ccccc1Cl)c1cc([N+](=O)[O-])cc([N+](=O)[O-])c1 | inactive | >0.13 | >0.13 | inactive | inactive | inactive | >0.13 | 1.6 | >0.13 | inactive | inactive | 0.065 | inactive | inactive | inactive | inactive | inactive | inactive | inactive | inactive | -logMIC (Candida albicans): 2.05; inhibition (Vaccinia virus): inactive |
| CCCCCCCCCCCCCC(=O)N/N=C/c1ccccc1Cl | inactive | >0.137 | >0.137 | inactive | inactive | inactive | 0.034 | 1.12 | >0.137 | inactive | inactive | >0.137 | inactive | inactive | inactive | inactive | inactive | inactive | inactive | inactive | inhibition (Vaccinia virus): inactive |
| Cc1cccc(C(=O)N/N=C/c2ccccc2)c1 | inactive | >0.21 | >0.21 | inactive | inactive | inactive | >0.21 | 1.58 | >0.21 | inactive | inactive | 0.052 | inactive | inactive | inactive | inactive | inactive | inactive | inactive | inactive | inhibition (Vaccinia virus): inactive |
| Cc1ccc(C(=O)N/N=C/c2ccccc2)cc1 | inactive | >0.21 | >0.21 | inactive | inactive | inactive | 0.052 | 1.88 | >0.21 | inactive | inactive | 0.21 | inactive | inactive | inactive | inactive | inactive | inactive | inactive | inactive | inhibition (Vaccinia virus): inactive |
